Activity calls are given as the source filed them. No cut-off for these calls is given here.
What was measured:
[1] = test system: Puccinia triticina; assay: Antifungal activity against Puccinia recondita f. sp. tritici infected in wheat seedlings at 40 ppm relative to control; format: functional
In short: (§1)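 Test suspension sprayed to run-off on Stevens wheat seedlings. Next day inoculated with a Puccinia recondita f. sp. tritici spore suspension. Held 24 h in a saturated atmosphere at 20 °C, then 7 days in a 20 °C growth chamber before disease rating. Rates in ppm. Given as percent control versus untreated control plants.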

[2] = test system: Puccinia triticina; assay: Antifungal activity against Puccinia recondita f. sp. tritici infected in wheat seedlings at 10 ppm relative to control; format: functional; in short: as §1
[3] = test system: Parastagonospora nodorum; assay: Antifungal activity against Stagonospora nodorum infected in wheat seedlings at 40 ppm relative to control; format: functional
In short: (§2)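 Wheat seedlings, treated the day before, inoculated with a Stagonospora nodorum spore suspension. Held in a saturated atmosphere at 20 °C for 48 h, then 5 days in a growth chamber at 22 °C, then disease rated. Rates in ppm. Scored as percent control relative to untreated control plants.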

[4] = test system: Parastagonospora nodorum; assay: Antifungal activity against Stagonospora nodorum infected in wheat seedlings at 10 ppm relative to control; format: functional; in short: as §2
[5] = test system: Parastagonospora nodorum; assay: Antifungal activity against Stagonospora nodorum infected in wheat seedlings at 2 ppm relative to control; format: functional; in short: as §2
[6] = test system: Puccinia triticina; assay: Antifungal activity against Puccinia recondita f. sp. tritici infected in wheat seedlings at 2 ppm relative to control; format: functional; in short: as §1
[7] = test system: Botrytis cinerea; assay: Antifungal activity against Botryotinia fuckeliana infected in orange pixie tomato seedlings at 40 ppm relative to control; format: functional
In short: (§3)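 Orange Pixie tomato seedlings sprayed to run-off with test suspension, then inoculated next day with a Botryotinia fuckeliana spore suspension. Kept saturated at 20 °C for 48 h, then 1 more day at 24 °C in a growth chamber before rating. Rates in ppm. Expressed as percent control relative to untreated control plants.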

[8] = test system: Botrytis cinerea; assay: Antifungal activity against Botryotinia fuckeliana infected in orange pixie tomato seedlings at 10 ppm relative to control; format: functional; in short: as §3
[9] = test system: Botrytis cinerea; assay: Antifungal activity against Botryotinia fuckeliana infected in orange pixie tomato seedlings at 2 ppm relative to control; format: functional; in short: as §3
[10] = Antiproliferative activity against human Rhabdomyosarcoma cells after 96 hrs by MTS assay; format: functional, cell-based; conditions: Rhabdomyosarcoma cell
In short: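 Rhabdomyosarcoma cells (ATCC CCL-136) seeded at 10,000 cells/well and allowed to adhere 1–3 h. Medium then replaced with compound-containing medium over a concentration range. Grown 96 h at 37 °C, 5% CO2. Viable cells read by MTS/PMS formazan after 3–4 h at 37 °C, absorbance 490 nm. Data normalized to solvent-only wells; IC50 in nM.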

[11] = test system: Parastagonospora nodorum; assay: Antifungal activity against Stagonospora nodorum infected in wheat seedlings at 200 ppm relative to control; format: functional; in short: as §2
[12] = test system: Puccinia triticina; assay: Antifungal activity against Puccinia recondita f. sp. tritici infected in wheat seedlings at 200 ppm relative to control; format: functional; in short: as §1
[13] = test system: Botrytis cinerea; assay: Antifungal activity against Botryotinia fuckeliana infected in orange pixie tomato seedlings at 200 ppm relative to control; format: functional; in short: as §3
[14] = target: T1, Tubulin (Bos taurus) (UniProt Q6B856+Q862L2+Q862F3); assay: Induction of bovine tubulin polymerization at 3 uM by microplate reader; format: protein assay
In short: (§4)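 Purified bovine tubulin at 4 mg/ml in 80 mM PIPES pH 6.9, 0.5 mM EGTA, 2 mM MgCl2, 1 mM GTP. Compound added at reaction start at constant DMSO. Polymerization started at 37 °C and followed over time by absorbance at 340 nm. Controls: paclitaxel 10 µM (positive) and 0.5% DMSO (negative).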

[15] = target: T1, Tubulin (Bos taurus); assay: Induction of bovine tubulin polymerization at 10 uM by microplate reader; format: protein assay; in short: as §4

Activity [14]	Activity [15]	SMILES	Activity [1]	Activity [2]	Activity [3]	Activity [4]	Activity [5]	Activity [6]	Activity [7]	Activity [8]	Activity [9]	IC50 [10]	Activity [11]	Activity [12]	Activity [13]
–	–	CC[C@H](C)Cn1c(-c2c(F)cc(F)cc2F)c(Cl)nc(-n2cccn2)c1=O	100%	100%	100%	99%	0%	99%	100%	100%	100%	20 nM	–	–	–
–	–	CC[C@H](C)Cn1c(-c2c(F)cc(OC)cc2F)c(Cl)nc(-n2cccn2)c1=O	100%	100%	100%	100%	69%	99%	99%	99%	99%	10 nM	100%	100%	99%
Active	–	CC(C)Cn1c(-c2c(F)cc(F)cc2F)c(Cl)nc(-n2cccn2)c1=O	100%	100%	100%	90%	0%	92%	100%	100%	100%	–	100%	100%	100%
–	–	CC(C)Cn1c(-c2c(F)cccc2F)c(Br)nc(-n2cccn2)c1=O	99%	88%	100%	86%	–	–	100%	99%	–	–	100%	100%	100%
–	–	CC(C)Cn1c(-c2ccc(F)cc2Cl)c(Cl)nc(-n2cccn2)c1=O	100%	100%	100%	99%	0%	83%	100%	100%	100%	–	100%	100%	100%
–	–	CC(C)Cn1c(-c2c(F)cccc2F)c(Cl)nc(-c2nccn2C)c1=O	0%	0%	0%	0%	–	–	0%	0%	–	–	0%	0%	0%
Active	–	CC(C)Cn1c(-c2c(F)cccc2F)c(Cl)nc(-n2cccn2)c1=O	100%	100%	99%	92%	0%	28%	99%	97%	75%	–	–	–	–
–	–	CC[C@H](C)Cn1c(-c2c(F)cccc2F)c(Cl)nc(-n2nc(C)cc2C)c1=O	22%	0%	0%	0%	–	–	0%	0%	–	–	0%	73%	0%
–	–	CC[C@H](C)Cn1c(-c2c(F)cc(OCCN(C)C)cc2F)c(Cl)nc(-n2cccn2)c1=O	91%	55%	–	–	–	–	68%	0%	–	210 nM	–	100%	99%
–	–	CC(=O)Nc1nc(Cl)c(-c2c(F)cccc2F)n(CC(C)C)c1=O	90%	0%	0%	0%	–	–	92%	15%	–	–	0%	99%	99%
–	–	CCC(C)Cn1c(-c2c(F)cc(F)cc2F)c(Cl)nc(-n2cccn2)c1=O (stereo not drawn)	100%	100%	100%	98%	0%	89%	100%	100%	100%	–	100%	100%	100%
–	–	CC(C)Cn1c(-c2c(F)cccc2F)c(Cl)nc(-c2cn(C)cn2)c1=O	97%	0%	67%	0%	0%	0%	99%	0%	0%	–	97%	99%	100%
–	Active	CC(=O)O[C@H]1C(=O)[C@@]2(C)[C@H]([C@H](OC(=O)c3ccccc3)[C@]3(O)C[C@H](OC(=O)[C@H](O)[C@@H](NC(=O)c4ccccc4)c4ccccc4)C(C)=C1C3(C)C)[C@]1(OC(C)=O)CO[C@@H]1C[C@@H]2O [PACLITAXEL]	–	–	–	–	–	–	–	–	–	8.4 nM	91%	95%	0%
–	–	CC(C)Cn1c(-c2c(F)cccc2F)c(Cl)nc(-c2cnccn2)c1=O	89%	0%	0%	0%	–	–	98%	83%	–	–	98%	99%	98%
–	–	CC[C@H](C)Cn1c(-c2c(F)cc(OCCCN(C)C)cc2F)c(Cl)nc(-n2cccn2)c1=O	99%	89%	0%	0%	0%	0%	94%	94%	0%	1.3 nM	94%	100%	–
–	–	CC[C@H](C)Cn1c(-c2c(F)cccc2F)c(Cl)nc(-n2ccnc2)c1=O	0%	0%	0%	0%	–	–	0%	0%	–	–	0%	0%	0%
–	–	CC[C@H](C)Cn1c(-c2c(F)cc(OCCCNC)cc2F)c(Cl)nc(-n2cccn2)c1=O.Cl	100%	99%	88%	33%	0%	68%	99%	99%	21%	0.6 nM	100%	100%	100%

Reference: ChEMBL document CHEMBL3739347, “Tubulin modulating antifungal and antiproliferative pyrazinone derivatives” (Bioorg Med Chem, 2016)
